In ChEMBL document CHEMBL4373633, “New methods to assess 6-thiopurine toxicity and expanding its therapeutic application to pancreatic cancer via small molecule potentiators” (Medchemcomm, 2019):
Activity calls are given as the source filed them. The rule behind the calls is not given here.

Tests used:
[1] = Inhibition of Streptococcus pyogenes UDPGDH expressed in Escherichia coli/rat liver microsome UGT-1A assessed as reduction in BMG production at 5 uM in presence of UDPGA by HPLC analysis; type: ADME; details: microsomes
In short: (§1)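 Coupled in vitro model in phosphate buffer with alamethicin. Microsomal UGT-1A 4.4 units/mL, 2 mM bilirubin, 10 mM NAD+, 5 mM UDPG, UDPGDH:UGT-1A ratio 1:2200. Reaction started by adding UDPGDH. UDPGA-rescue arm included 15 μM UDPGA. Bilirubin mono- and diglucuronide formation measured by HPLC.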

[2] = Inhibition of UDPGDH/UGT-1A in hepatocytes (unknown origin) assessed as reduction in BMG production at 5 uM in presence of UDPGA by HPLC analysis; type: ADME, cell-based; details: human
[3] = Inhibition of Streptococcus pyogenes UDPGDH expressed in Escherichia coli/rat liver microsome UGT-1A assessed as reduction in BMG production at 5 uM by HPLC analysis; type: ADME; details: microsomes; in short: as §1
[4] = biological target: T1, UDP-glucose 6-dehydrogenase (Streptococcus pyogenes, UniProt P0C0F4); assay: Inhibition of Streptococcus pyogenes UDPGDH expressed in Escherichia coli assessed as inhibitior constant by mesuring UDPGA production after 20 to 120 secs by HPLC analysis
T1 sequence (P0C0F4 whole entry): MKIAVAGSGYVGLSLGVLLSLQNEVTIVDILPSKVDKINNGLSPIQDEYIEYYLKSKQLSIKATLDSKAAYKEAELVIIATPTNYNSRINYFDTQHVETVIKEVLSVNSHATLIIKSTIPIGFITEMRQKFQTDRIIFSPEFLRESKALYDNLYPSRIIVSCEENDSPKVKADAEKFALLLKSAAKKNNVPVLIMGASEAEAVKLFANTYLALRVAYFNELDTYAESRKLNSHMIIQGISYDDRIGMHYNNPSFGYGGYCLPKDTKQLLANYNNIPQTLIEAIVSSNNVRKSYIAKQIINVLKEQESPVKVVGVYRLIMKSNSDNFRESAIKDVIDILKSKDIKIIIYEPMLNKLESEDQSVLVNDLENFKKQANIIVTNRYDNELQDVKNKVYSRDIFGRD
In short: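 UDPGA formed by UDPGDH was quantified by reverse-phase C18 HPLC at 262 nm against a UDPGA standard curve. Aqueous phase 8 mM imidazole/2.5 mM TBAHS, pH 6.5; organic phase methanol; 0.5 mL/min gradient over a 23 min run. UDPG was varied at several inhibitor levels. Slopes of the lines were plotted against inhibitor concentration, and Ki was taken as the […] x-intercept.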

[5] = Inhibition of Streptococcus pyogenes UDPGDH expressed in Escherichia coli/rat liver microsome UGT-1A assessed as reduction in BDG production at 5 uM in presence of UDPGA by HPLC analysis; type: ADME; details: microsomes; in short: as §1
[6] = biological target: T1, UDP-glucose 6-dehydrogenase; assay: Inhibition of Streptococcus pyogenes UDPGDH expressed in Escherichia coli assessed as inhibitior constant after 20 to 120 secs by UV-VIS spectroscopic analysis
[7] = Inhibition of UDPGDH/UGT-1A in hepatocytes (unknown origin) assessed as reduction in BDG production at 5 uM by HPLC analysis; type: ADME, cell-based; details: human
[8] = Inhibition of Streptococcus pyogenes UDPGDH expressed in Escherichia coli/rat liver microsome UGT-1A assessed as reduction in BDG production at 5 uM by HPLC analysis; type: ADME; details: microsomes; in short: as §1
[9] = Inhibition of UDPGDH/UGT-1A in hepatocytes (unknown origin) assessed as reduction in BDG production at 25 uM by HPLC analysis; type: ADME, cell-based; details: human
REH [10] = assay: Synergistic antiproliferative activity against human REH cells assessed as cell death at 2.5 uM after 72 hrs in presence of 100 uM 6TP by alamar blue assay (reference value: 49.5%); type: functional
REH [11] = assay: Synergistic antiproliferative activity against human REH cells assessed as cell death at 2.5 uM after 72 hrs in presence of 25 uM 6TP by alamar blue assay (reference value: 12.2%); type: functional
MIA PaCa-2 [12] = assay: Synergistic antiproliferative activity against human MIAPaCa2 cells assessed as cell death at 2.5 uM after 72 hrs in presence of 10 uM 6TP by alamar blue assay (reference value: 6.9%); type: functional
HeLa [13] = assay: Synergistic antiproliferative activity against human HeLa cells at 2.5 to 5 uM after 72 hrs in presence of 6TP by alamar blue assay; type: functional, cell-based
REH [14] = assay: Synergistic antiproliferative activity against human REH cells assessed as cell death at 5 uM after 72 hrs in presence of 25 uM 6TP by alamar blue assay (reference value: 12.2%); type: functional
MIA PaCa-2 [15] = assay: Synergistic antiproliferative activity against human MIAPaCa2 cells assessed as cell death at 5 uM after 72 hrs in presence of 10 uM 6TP by alamar blue assay (reference value: 6.9%); type: functional
MIA PaCa-2 [16] = assay: Synergistic antiproliferative activity against human MIAPaCa2 cells assessed as cell death at 5 uM after 72 hrs in presence of 50 uM 6TP by alamar blue assay (reference value: 13.8%); type: functional
A549 [17] = assay: Synergistic antiproliferative activity against human A549 cells at 2.5 to 5 uM after 72 hrs in presence of 6TP by alamar blue assay; type: functional, cell-based
REH [18] = assay: Synergistic antiproliferative activity against human REH cells assessed as cell death at 2.5 uM after 72 hrs in presence of 50 uM 6TP by alamar blue assay (reference value: 21.9%); type: functional
MIA PaCa-2 [19] = assay: Synergistic antiproliferative activity against human MIAPaCa2 cells assessed as cell death at 2.5 uM after 72 hrs in presence of 100 uM 6TP by alamar blue assay (reference value: 30.7%); type: functional
A549 [20] = assay: Antiproliferative activity against human A549 cells assessed as reduction in cell viability after 72 hrs by alamar blue assay; type: functional, cell-based; details: A549, 72 h
In short: (§2)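 Cell lines from ATCC, grown in medium with FBS and antibiotics at 37 °C, 5% CO2, 95% humidity. Compound DMSO stocks diluted in medium over 31.6 nM–200 μM, tested in triplicate. Plated at 2000 cells/well (adherent) or 3500 (suspension). After 69 h of continuous exposure, Alamar Blue was added for 3 h more. Fluorescence read at ex 560/em 590 nm. IC50 from ≥3 independent experiments.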

REH [21] = assay: Synergistic antiproliferative activity against human REH cells assessed as cell death at 5 uM after 72 hrs in presence of 50 uM 6TP by alamar blue assay (reference value: 21.9%); type: functional
U-937 [22] = assay: Synergistic antiproliferative activity against human U937 cells at 2.5 to 5 uM after 72 hrs in presence of 6TP by alamar blue assay based Chou-Talalay method; type: functional, cell-based
MIA PaCa-2 [23] = assay: Synergistic antiproliferative activity against human MIAPaCa2 cells assessed as cell death at 2.5 uM after 72 hrs in presence of 25 uM 6TP by alamar blue assay (reference value: 6.4%); type: functional
REH [24] = assay: Synergistic antiproliferative activity against human REH cells assessed as cell death at 2.5 uM after 72 hrs in presence of 10 uM 6TP by alamar blue assay (reference value: 10.8%); type: functional
MIA PaCa-2 [25] = assay: Synergistic antiproliferative activity against human MIAPaCa2 cells assessed as cell death at 5 uM after 72 hrs in presence of 100 uM 6TP by alamar blue assay (reference value: 30.7%); type: functional
MIA PaCa-2 [26] = assay: Synergistic antiproliferative activity against human MIAPaCa2 cells assessed as cell death at 5 uM after 72 hrs in presence of 25 uM 6TP by alamar blue assay (reference value: 6.4%); type: functional
REH [27] = assay: Synergistic antiproliferative activity against human REH cells assessed as cell death at 5 uM after 72 hrs in presence of 100 uM 6TP by alamar blue assay (reference value: 49.5%); type: functional
MIA PaCa-2 [28] = assay: Synergistic antiproliferative activity against human MIAPaCa2 cells assessed as cell death at 2.5 uM after 72 hrs in presence of 50 uM 6TP by alamar blue assay (reference value: 13.8%); type: functional
REH [29] = assay: Synergistic antiproliferative activity against human REH cells assessed as cell death at 5 uM after 72 hrs in presence of 10 uM 6TP by alamar blue assay (reference value: 10.8%); type: functional
REH [30] = assay: Synergistic antiproliferative activity against human REH cells at 2.5 to 5 uM uM after 72 hrs in presence 6TP by alamar blue assay based alamar blue assay; type: functional, cell-based
U-937 [31] = assay: Antiproliferative activity against human U937 cells assessed as reduction in cell viability after 72 hrs by alamar blue assay; type: functional, cell-based; details: U-937, 72 h; in short: as §2
MIA PaCa-2 [32] = assay: Antiproliferative activity against human MIAPaCa2 cells assessed as reduction in cell viability after 72 hrs by alamar blue assay; type: functional, cell-based; details: MIA PaCa-2, 72 h; in short: as §2
HeLa [33] = assay: Antiproliferative activity against human HeLa cells assessed as reduction in cell viability after 72 hrs by alamar blue assay; type: functional, cell-based; in short: as §2
[34] = Inhibition of Streptococcus pyogenes UDPGDH expressed in Escherichia coli/rat liver microsome UGT-1A assessed as reduction in BDG production at 10 uM by HPLC analysis; type: ADME; details: microsomes; in short: as §1
[35] = Inhibition of Streptococcus pyogenes UDPGDH expressed in Escherichia coli/rat liver microsome UGT-1A assessed as reduction in BMG production at 10 uM by HPLC analysis; type: ADME; details: microsomes; in short: as §1

## O=c1[nH]c(=S)c2[nH]c(=O)[nH]c2[nH]1
[1]
  inhibition (INH): Not Active
[2]
  inhibition (INH): Not Active
[3]
  inhibition (INH): Active
[4]
  Ki: 5 µM
[5]
  inhibition (INH): Not Active
[6]
  Ki: 7 µM
[7]
  inhibition (INH): Active
[8]
  inhibition (INH): Active

## Sc1ncnc2nc[nH]c12 [MERCAPTOPURINE ANHYDROUS]
[9]
  inhibition (INH): Active
[4]
  Ki: 111 µM
[6]
  Ki: 288 µM

## COCOc1cc(OC)c(C(=O)/C=C/c2ccccc2)c(OCOC)c1
REH [10]
  Activity: 51%
REH [11]
  Activity: 13.5%
MIA PaCa-2 [12]
  Activity: 16.5%
HeLa [13]
  Activity: inactive
REH [14]
  Activity: 19.1%
MIA PaCa-2 [15]
  Activity: 25.4%
MIA PaCa-2 [16]
  Activity: 40.8%
A549 [17]
  Activity: inactive
REH [18]
  Activity: 22.1%
MIA PaCa-2 [19]
  Activity: 49.1%
A549 [20]
  IC50: 7.2 µM
REH [21]
  Activity: 26.1%
U-937 [22]
  Activity: inactive
MIA PaCa-2 [23]
  Activity: 18.6%
REH [24]
  Activity: 11.1%
MIA PaCa-2 [25]
  Activity: 61.2%
MIA PaCa-2 [26]
  Activity: 30%
REH [27]
  Activity: 51%
MIA PaCa-2 [28]
  Activity: 25.1%
REH [29]
  Activity: 12.7%

## COCOc1cc(O)c(C(=O)/C=C/c2ccccc2)c(OCOC)c1
REH [30]
  Activity: inactive
MIA PaCa-2 [12]
  Activity: 7%
HeLa [13]
  Activity: inactive
MIA PaCa-2 [15]
  Activity: 8.1%
MIA PaCa-2 [16]
  Activity: 13%
A549 [17]
  Activity: inactive
MIA PaCa-2 [19]
  Activity: 15.2%
U-937 [22]
  Activity: inactive
MIA PaCa-2 [23]
  Activity: 7.2%
MIA PaCa-2 [25]
  Activity: 19.9%
MIA PaCa-2 [26]
  Activity: 8.2%
MIA PaCa-2 [28]
  Activity: 9.7%

## COCOc1cc(OCOC)c(C(=O)/C=C/c2ccccc2)c(OCOC)c1
REH [30]
  Activity: inactive
MIA PaCa-2 [12]
  Activity: 14.2%
HeLa [13]
  Activity: inactive
MIA PaCa-2 [15]
  Activity: 18.4%
MIA PaCa-2 [16]
  Activity: 17%
A549 [17]
  Activity: inactive
U-937 [31]
  IC50: 7.4 µM
MIA PaCa-2 [19]
  Activity: 17.6%
A549 [20]
  IC50: > 20 µM
U-937 [22]
  Activity: inactive
MIA PaCa-2 [23]
  Activity: 15%
MIA PaCa-2 [25]
  Activity: 19.3%
MIA PaCa-2 [26]
  Activity: 17.3%
MIA PaCa-2 [28]
  Activity: 16.9%
MIA PaCa-2 [32]
  IC50: > 20 µM
HeLa [33]
  IC50: 12.2 µM

## CNC(=O)c1cc(Oc2ccc(NC(=O)Nc3ccc(Cl)c(C(F)(F)F)c3)c(F)c2)ccn1 [REGORAFENIB]
[34]
  inhibition (INH): Active
[35]
  inhibition (INH): Active
